Results reported in ChEMBL document CHEMBL1649132, “Dry powder nitroimidazopyran antibiotic PA-824 aerosol for inhalation” (Antimicrob Agents Chemother, 2009).
Values after ≈ are worked out from the molar mass of the structure shown.

Assays:
[1] = system: Mycobacterium tuberculosis; experiment: Antimicrobial activity against Mycobacterium tuberculosis; assay type: functional
Cavia porcellus [2] = experiment: Bioavailability (0 to infinity) in guinea pig at 40 mg/kg, po by HPLC method; assay type: ADME, organism-based; conditions: in vivo
Procedure, shortened: (§1)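 Healthy male guinea pigs (463.86 ± 65.11 g), jugular vein cannulated 24 h before dosing; n = 6 or 7 per group. Dosing was i.v. solution 20 mg/kg, oral gavage of mixed micelle suspension (10% hydroxypropyl-β-cyclodextrin, 10% lecithin) 40 mg/kg, or intratracheal insufflation of porous dry powder at nominal 20, 40, 60 mg/kg. For insufflation, the delivered dose was taken by weighing the device before and after. Blood was drawn 0–24 h (to 32 h at 60 mg/kg) and plasma assayed by validated HPLC-UV (standards 0.20–50 µg/ml).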

[3] = Cmax in guinea pig at 40 mg/kg, administered via intratracheal insufflation by HPLC method; assay type: ADME, organism-based, Cavia porcellus; design: dose 40 mg/kg, route endotracheal; conditions: in vivo, inhaled or intranasal; procedure, shortened: as §1
[4] = Cmax in guinea pig at 40 mg/kg, po by HPLC method; assay type: ADME, organism-based, Cavia porcellus; design: dose 40 mg/kg, route oral; conditions: in vivo; procedure, shortened: as §1
[5] = AUC (0 to infinity) in guinea pig at 60 mg/kg, administered via intratracheal insufflation by HPLC method; assay type: ADME, organism-based, Cavia porcellus; design: time infinity, dose 60 mg/kg, route endotracheal; conditions: plasma, inhaled or intranasal; procedure, shortened: as §1
[6] = Mean residence time in guinea pig at 40 mg/kg, administered via intratracheal insufflation by HPLC method; assay type: ADME, organism-based, Cavia porcellus; design: dose 40 mg/kg, route endotracheal; conditions: in vivo, inhaled or intranasal; procedure, shortened: as §1
[7] = Half life in guinea pig at 60 mg/kg, administered via intratracheal insufflation by HPLC method; assay type: ADME, organism-based, Cavia porcellus; design: dose 60 mg/kg, route endotracheal; conditions: in vivo, inhaled or intranasal; procedure, shortened: as §1
[8] = Bioavailability (0 to infinity) in guinea pig at 20 mg/kg, administered via intratracheal insufflation by HPLC method; assay type: ADME, organism-based, Cavia porcellus; conditions: in vivo, inhaled or intranasal; procedure, shortened: as §1
[9] = Ratio of Cmax in guinea pig at 40 mg/kg, administered via intratracheal insufflation to MIC for Mycobacterium tuberculosis; assay type: functional; conditions: route endotracheal
[10] = Mean residence time in guinea pig at 60 mg/kg, administered via intratracheal insufflation by HPLC method; assay type: ADME, organism-based, Cavia porcellus; design: dose 60 mg/kg, route endotracheal; conditions: in vivo, inhaled or intranasal; procedure, shortened: as §1
[11] = Bioavailability in guinea pig at 60 mg/kg, administered via intratracheal insufflation by HPLC method; assay type: ADME, organism-based, Cavia porcellus; conditions: in vivo, inhaled or intranasal; procedure, shortened: as §1
[12] = Mean residence time in guinea pig at 20 mg/kg, iv by HPLC method; assay type: ADME, organism-based, Cavia porcellus; design: dose 20 mg/kg, route intravenous; conditions: in vivo; procedure, shortened: as §1
[13] = Chemical stability of the compound after 6 months; assay type: physicochemical; conditions: 4383 h
[14] = Tmax in guinea pig at 40 mg/kg, po by HPLC method; assay type: ADME, organism-based, Cavia porcellus; design: dose 40 mg/kg, route oral; conditions: in vivo; procedure, shortened: as §1
[15] = Chemical stability of the compound at 25 degC; assay type: physicochemical
[16] = Half life in guinea pig at 20 mg/kg, administered via intratracheal insufflation by HPLC method; assay type: ADME, organism-based, Cavia porcellus; design: dose 20 mg/kg, route endotracheal; conditions: in vivo, inhaled or intranasal; procedure, shortened: as §1
[17] = Mean residence time in guinea pig at 20 mg/kg, administered via intratracheal insufflation by HPLC method; assay type: ADME, organism-based, Cavia porcellus; design: dose 20 mg/kg, route endotracheal; conditions: in vivo, inhaled or intranasal; procedure, shortened: as §1
Cavia porcellus [18] = experiment: AUC (0 to infinity) in guinea pig at 20 mg/kg, iv by HPLC method; assay type: ADME, organism-based, Plasma; design: time infinity, dose 20 mg/kg, route intravenous; conditions: in vivo; procedure, shortened: as §1
[19] = Metabolic stability of the compound assessed as compound remaining in lung of guinea pig at 40 mg/kg, po after 32 hrs; assay type: ADME, organism-based, Cavia porcellus; design: dose 40 mg/kg, route oral; conditions: in vivo
Procedure, shortened: (§2)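 After the last blood sample (32 h), the guinea pigs were euthanized by exsanguination. BAL fluid was collected with 5 ml sterile saline and centrifuged. The supernatant was assayed for drug by the plasma HPLC method, adapted for BAL fluid. Routes were i.v. 20 mg/kg, oral 40 mg/kg, or insufflated powder 20, 40, 60 mg/kg; n = 6 or 7.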

[20] = AUC (0 to infinity) in guinea pig at 20 mg/kg, administered via intratracheal insufflation by HPLC method; assay type: ADME, organism-based, Cavia porcellus; design: time infinity, dose 20 mg/kg, route endotracheal; conditions: plasma, inhaled or intranasal; procedure, shortened: as §1
[21] = Tmax in guinea pig at 60 mg/kg, administered via intratracheal insufflation by HPLC method; assay type: ADME, organism-based, Cavia porcellus; design: dose 60 mg/kg, route endotracheal; conditions: in vivo, inhaled or intranasal; procedure, shortened: as §1
[22] = Elimination rate constant in guinea pig at 20 mg/kg, administered via intratracheal insufflation by HPLC method; assay type: ADME, organism-based, Cavia porcellus; design: dose 20 mg/kg, route endotracheal; conditions: in vivo, inhaled or intranasal; procedure, shortened: as §1
[23] = Elimination rate constant in guinea pig at 20 mg/kg, iv by HPLC method; assay type: ADME, organism-based, Cavia porcellus; design: dose 20 mg/kg, route intravenous; conditions: in vivo; procedure, shortened: as §1
[24] = Cmax in guinea pig at 20 mg/kg, iv by HPLC method; assay type: ADME, organism-based, Cavia porcellus; design: dose 20 mg/kg, route intravenous; conditions: in vivo; procedure, shortened: as §1
[25] = Metabolic stability of the compound assessed as compound remaining in lung of guinea pig at 20 mg/kg, iv after 32 hrs; assay type: ADME, organism-based, Cavia porcellus; design: dose 20 mg/kg, route intravenous; conditions: in vivo; procedure, shortened: as §2
[26] = Half life in po dosed monkey; assay type: ADME, organism-based, Macaca mulatta; conditions: rhesus monkey, in vivo
[27] = Tmax in guinea pig at 20 mg/kg, administered via intratracheal insufflation by HPLC method; assay type: ADME, organism-based, Cavia porcellus; design: dose 20 mg/kg, route endotracheal; conditions: in vivo, inhaled or intranasal; procedure, shortened: as §1
[28] = Half life in guinea pig at 20 mg/kg, iv by HPLC method; assay type: ADME, organism-based, Cavia porcellus; design: dose 20 mg/kg, route intravenous; conditions: in vivo; procedure, shortened: as §1
[29] = Elimination rate constant in guinea pig at 60 mg/kg, administered via intratracheal insufflation by HPLC method; assay type: ADME, organism-based, Cavia porcellus; design: dose 60 mg/kg, route endotracheal; conditions: in vivo, inhaled or intranasal; procedure, shortened: as §1
[30] = Mean residence time in guinea pig at 40 mg/kg, po by HPLC method; assay type: ADME, organism-based, Cavia porcellus; design: dose 40 mg/kg, route oral; conditions: in vivo; procedure, shortened: as §1
[31] = Ratio of Cmax in mouse at 100 mg/kg, po to MIC for Mycobacterium tuberculosis; assay type: functional
[32] = Tmax in guinea pig at 20 mg/kg, iv by HPLC method; assay type: ADME, organism-based, Cavia porcellus; design: dose 20 mg/kg, route intravenous; conditions: in vivo; procedure, shortened: as §1
[33] = Cmax in guinea pig at 20 mg/kg, administered via intratracheal insufflation by HPLC method; assay type: ADME, organism-based, Cavia porcellus; design: dose 20 mg/kg, route endotracheal; conditions: in vivo, inhaled or intranasal; procedure, shortened: as §1
[34] = Half life in guinea pig at 40 mg/kg, po by HPLC method; assay type: ADME, organism-based, Cavia porcellus; design: dose 40 mg/kg, route oral; conditions: in vivo; procedure, shortened: as §1
[35] = Bioavailability in guinea pig at 20 mg/kg, administered via intratracheal insufflation by HPLC method; assay type: ADME, organism-based, Cavia porcellus; conditions: in vivo, inhaled or intranasal; procedure, shortened: as §1
[36] = AUC (0 to infinity) in guinea pig at 40 mg/kg, administered via intratracheal insufflation by HPLC method; assay type: ADME, organism-based, Cavia porcellus; design: time infinity, dose 40 mg/kg, route endotracheal; conditions: plasma, inhaled or intranasal; procedure, shortened: as §1
[37] = Chemical stability of the compound at 40 degC; assay type: physicochemical
[38] = Bioavailability (0 to infinity) in guinea pig at 40 mg/kg, administered via intratracheal insufflation by HPLC method; assay type: ADME, organism-based, Cavia porcellus; conditions: in vivo, inhaled or intranasal; procedure, shortened: as §1
[39] = Cmax in guinea pig at 60 mg/kg, administered via intratracheal insufflation by HPLC method; assay type: ADME, organism-based, Cavia porcellus; design: dose 60 mg/kg, route endotracheal; conditions: in vivo, inhaled or intranasal; procedure, shortened: as §1
[40] = Chemical stability of the compound at 4 degC; assay type: physicochemical
[41] = Tmax in po dosed rat; assay type: ADME, organism-based; conditions: in vivo
[42] = Elimination rate constant in guinea pig at 40 mg/kg, po by HPLC method; assay type: ADME, organism-based, Cavia porcellus; design: dose 40 mg/kg, route oral; conditions: in vivo; procedure, shortened: as §1
[43] = Metabolic stability of the compound assessed as compound remaining in lung of guinea pig administered via intratracheal insufflation; assay type: ADME, tissue-based, Cavia porcellus; conditions: in vivo, inhaled_or_intranasal; procedure, shortened: as §2
Cavia porcellus [44] = experiment: AUC (0 to infinity) in guinea pig at 40 mg/kg, po by HPLC method; assay type: ADME, organism-based, Plasma; design: time infinity, dose 40 mg/kg, route oral; conditions: in vivo; procedure, shortened: as §1
[45] = Half life in guinea pig at 40 mg/kg, administered via intratracheal insufflation by HPLC method; assay type: ADME, organism-based, Cavia porcellus; design: dose 40 mg/kg, route endotracheal; conditions: in vivo, inhaled or intranasal; procedure, shortened: as §1
[46] = Bioavailability in guinea pig at 40 mg/kg, administered via intratracheal insufflation by HPLC method; assay type: ADME, organism-based, Cavia porcellus; conditions: in vivo, inhaled or intranasal; procedure, shortened: as §1
[47] = Half life in po dosed dog; assay type: ADME, organism-based, Canis lupus familiaris; conditions: in vivo
[48] = Tmax in guinea pig at 40 mg/kg, administered via intratracheal insufflation by HPLC method; assay type: ADME, organism-based, Cavia porcellus; design: dose 40 mg/kg, route endotracheal; conditions: in vivo, inhaled or intranasal; procedure, shortened: as §1
[49] = Tmax in po dosed monkey; assay type: ADME, organism-based, Macaca mulatta; conditions: rhesus monkey, in vivo
[50] = Bioavailability (0 to infinity) in guinea pig at 60 mg/kg, administered via intratracheal insufflation by HPLC method; assay type: ADME, organism-based, Cavia porcellus; conditions: in vivo, inhaled or intranasal; procedure, shortened: as §1
[51] = Elimination rate constant in guinea pig at 40 mg/kg, administered via intratracheal insufflation by HPLC method; assay type: ADME, organism-based, Cavia porcellus; design: dose 40 mg/kg, route endotracheal; conditions: in vivo, inhaled or intranasal; procedure, shortened: as §1
[52] = Chemical stability of the compound after 12 months; assay type: physicochemical; conditions: 8766 h
[53] = Ratio of Cmax in guinea pig at 40 mg/kg, po to MIC for Mycobacterium tuberculosis; assay type: functional

O=[N+]([O-])c1cn2c(n1)OC[C@@H](OCc1ccc(OC(F)(F)F)cc1)C2 [PRETOMANID]
MIC [1]: 0.015 µg/mL (≈ 0.0418 µM)
F (Cavia porcellus [2]): 0.56%
Cmax [3]: 3420 ng/mL
Cmax [4]: 4140 ng/mL
AUC(0-inf) [5]: 51000 ng·h/mL
MRT [6]: 7.52 h
half-life [7]: 355 min
bioavailability [8]: 0.59%
Ratio [9]: 17
MRT [10]: 8.26 h
bioavailability [11]: 0.74%
MRT [12]: 2.69 h
Stability [13]: Unstable
Tmax [14]: 4 h
Stability [15]: Stable
half-life [16]: 170 min
MRT [17]: 5.17 h
AUC (Cavia porcellus [18]): 26.54 µg·h/mL
Stability [19]: Unstable
AUC(0-inf) [20]: 14800 ng·h/mL
Tmax [21]: 3.6 h
k el [22]: 6.67e-05 s⁻¹
k el [23]: 0.000103 s⁻¹
Cmax [24]: 9190 ng/mL
Stability [25]: Unstable
half-life [26]: 120 min
Tmax [27]: 4.33 h
half-life [28]: 115 min
k el [29]: 3.61e-05 s⁻¹
MRT [30]: 5.37 h
Ratio [31]: 80
Tmax [32]: 6.6 min
Cmax [33]: 2010 ng/mL
half-life [34]: 146 min
bioavailability [35]: 2.11%
AUC(0-inf) [36]: 32300 ng·h/mL
Stability [37]: Stable
bioavailability [38]: 0.63%
Cmax [39]: 4580 ng/mL
Stability [40]: Stable
Tmax [41]: 6 h
k el [42]: 8.33e-05 s⁻¹
Activity [43]: Dose-dependent effect
AUC (Cavia porcellus [44]): 25.77 µg·h/mL
half-life [45]: 263 min
bioavailability [46]: 1.12%
half-life [47]: 60 min
Tmax [48]: 3.25 h
Tmax [49]: 3.33 h
bioavailability [50]: 0.62%
k el [51]: 4.72e-05 s⁻¹
Stability [52]: Stable
Ratio [53]: 14
